From ChEMBL document CHEMBL1127529, “Antipsoriatic anthrones with modulated redox properties. 2. Novel derivatives of chrysarobin and isochrysarobin--antiproliferative activity and 5-lipoxygenase inhibition” (J Med Chem, 1994)
pIC50: −log10 of the molar value.

Experiments:
HaCaT = experiment: Antiproliferative activity against HaCaT cells; type: functional, cell-based; conditions: Homo sapiens
In short: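 HaCaT human keratinocytes were kept in DMEM with 10% FCS, penicillin and streptomycin at 37 °C under 8% CO2. After 48 h the cells were detached with trypsin/EDTA and counted by phase-contrast microscopy.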

[1] = Reducing activity against 2,2-diphenyl-1-picrylhydrazyl (DPPH) with equimolar compound; type: functional
In short: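 Test compound and DPPH, each 10⁻⁴ M in acetone/PBS (1-1 v/v), mixed 1 mL + 1 mL. DPPH reduction followed spectrophotometrically at 516 nm. Reciprocal DPPH concentration plotted against time gave straight lines, and second-order rate constants (M⁻¹ s⁻¹) were taken from the slopes. Values are means, N = 3-6. Highly reactive compounds gave approximate values only.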

[2] = Partition coefficient (logP) (HPLC); type: physicochemical; conditions: octanol/water
In short: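 Reversed-phase HPLC with MeOH/water/HOAc (77-23-0.1) as eluant, adjusted to pH 5.5 with concentrated NH3.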

[3] = Deoxyribose degradation as a measure of hydroxy radical formation.; type: functional
In short: (§1)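 2-Deoxy-D-ribose (2 mM) was incubated with FeCl3 (0.1 mM) and compound (75 μM) in KH2PO4-KOH buffer pH 7.4 (30 mM) for 2 h at 37 °C with shaking. TBA-reactive material was read at 532 nm. Result is µmol malondialdehyde per mmol deoxyribose.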

[4] = target: T1, Arachidonate 5-lipoxygenase (Bos taurus, UniProt Q9BEG3); experiment: Inhibition of 5-lipoxygenase in bovine polymorphonuclear leukocytes; type: cell-based
T1 sequence (Q9BEG3 whole entry): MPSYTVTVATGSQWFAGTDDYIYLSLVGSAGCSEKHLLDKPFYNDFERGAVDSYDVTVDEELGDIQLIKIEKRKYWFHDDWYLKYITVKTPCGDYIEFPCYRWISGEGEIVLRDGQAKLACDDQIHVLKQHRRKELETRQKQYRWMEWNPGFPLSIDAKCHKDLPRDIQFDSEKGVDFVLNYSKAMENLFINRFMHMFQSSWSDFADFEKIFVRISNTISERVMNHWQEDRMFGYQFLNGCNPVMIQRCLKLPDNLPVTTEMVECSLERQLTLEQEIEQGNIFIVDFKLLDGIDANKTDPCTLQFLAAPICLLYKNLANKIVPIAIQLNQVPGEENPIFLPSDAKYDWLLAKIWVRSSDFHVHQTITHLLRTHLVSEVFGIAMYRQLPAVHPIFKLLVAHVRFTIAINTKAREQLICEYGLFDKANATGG
In short: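 Bovine PMNL (10^7 cells/mL) were stimulated with Ca-ionophore. Compound was preincubated for 15 min at 37 °C.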

Liposome = experiment: Inhibition of 2,2'-azobis(2-aminopropane)hydrochloride (AAPH) induced lipid peroxidation in bovine brain phospholipid liposomes; type: functional, subcellular, Bos taurus
[5] = Deoxyribose degradation assay as hydroxy radical formation; type: functional; in short: as §1

Compound	logP [2]	pIC50 [4]	pIC50 (Liposome)	pIC50 (HaCaT)	kDPPH [1] [M⁻¹ s⁻¹]	DD (uM of MDA mM-1) [3]	DD (uM of MDA mM-1) [5]
O=C1c2c(O)cccc2Cc2ccc(Cc3cc(O)ccc3O)c(O)c21	3.33	6.05	5.15	6.15	> 100	1.46	–
COc1cc(CCCc2ccc3c(c2O)C(=O)c2c(O)cccc2C3)cc(OC)c1OC	5.64	5.22	–	5.70	> 100	< 0.15	–
COc1ccc(Cc2ccc3c(c2O)C(=O)c2c(O)cccc2C3)cc1OC	5.79	< 4.52	–	–	> 100	< 0.15	–
O=C1c2c(O)cccc2Cc2ccc(Cc3cccc(Oc4ccccc4)c3)c(O)c21	6.35	< 4.52	–	–	6.4	< 0.15	–
O=C1c2c(O)cccc2Cc2ccc(CCCc3ccc(O)cc3)c(O)c21	5.27	5.70	4.30	6.40	> 100	< 0.15	–
COc1c(OC)c(OC(C)=O)c2cc(Cl)ccc2c1OC(C)=O [LONAPALENE]	–	–	< 4.30	5.49	–	–	< 0.15
COc1ccc(CCCc2ccc3c(c2O)C(=O)c2c(O)cccc2C3)cc1	6.46	4.52	–	< 5.30	14	< 0.15	–
COc1ccc(Cc2cc(O)c3c(c2)Cc2cccc(O)c2C3=O)cc1	5.3	< 4.52	4.48	6.52	11.2	< 0.15	–
O=C1c2c(O)cccc2Cc2cc(Cc3ccc(O)cc3)cc(O)c21	4.52	< 4.52	4.85	6.40	12.6	–	0.27
O=C1c2c(O)cccc2Cc2ccc(Cc3ccc(C(F)(F)F)cc3)c(O)c21	5.92	< 4.52	–	< 5.30	3.7	< 0.15	–
COC(=O)c1ccccc1Cc1ccc2c(c1O)C(=O)c1c(O)cccc1C2	5.24	< 4.52	–	–	11.4	< 0.15	–
COc1ccc(C(=O)c2cc(O)c3c(c2)Cc2cccc(O)c2C3=O)cc1	4.83	< 4.52	–	5.77	> 100	0.98	–
Cc1ccc(C(=O)c2cc(O)c3c(c2)Cc2cccc(O)c2C3=O)cc1	5.14	< 4.52	4.40	–	> 100	1.01	–
O=C1c2c(O)cccc2Cc2ccc(Cc3ccc(O)cc3O)c(O)c21	3.68	5.30	4.80	5.82	> 100	0.34	–
O=C1c2c(O)cccc2Cc2ccc(CCCc3cc(O)c(O)c(O)c3)c(O)c21	3.96	6.22	5.30	6.30	> 100	2.97	–
COC(=O)c1ccc(Cc2ccc3c(c2O)C(=O)c2c(O)cccc2C3)cc1	5.34	< 4.52	–	–	10.4	< 0.25	–
O=C1c2c(O)cccc2Cc2ccc(Cc3ccccc3O)c(O)c21	4.67	5.30	4.60	6.15	> 100	0.35	–
CC(Cc1ccc(O)c(O)c1)C(C)Cc1ccc(O)c(O)c1 (stereo unspecified) [NORDIHYDROGUAIARETIC ACID]	–	–	5.70	–	–	–	–
O=C1c2c(O)cccc2Cc2cc(Cc3cc(O)ccc3O)cc(O)c21	3.2	–	5.52	6.40	> 100	1.74	–
COc1ccc(Cc2ccc3c(c2O)C(=O)c2c(O)cccc2C3)cc1	5.62	< 4.52	–	–	11.3	< 0.25	–
O=C1c2c(O)cccc2Cc2ccc(Cc3ccc(O)c(O)c3)c(O)c21	4.01	5.40	–	6.40	> 100	1.82	–
O=C1c2c(O)cccc2Cc2ccc(Cc3ccc(O)cc3)c(O)c21	4.66	5.15	4.37	6.10	> 100	0.38	–
Cc1ccc(Cc2ccc3c(c2O)C(=O)c2c(O)cccc2C3)cc1	6.04	< 4.52	–	–	8.5	–	< 0.25
O=C1c2c(O)cccc2Cc2ccc(CCCCc3ccccc3)c(O)c21	6.81	< 4.52	3.95	–	10.4	< 0.15	–
O=C1c2c(O)cccc2Cc2ccc(Cc3ccccc3)c(O)c21	5.61	< 4.52	4.01	< 5.30	11.2	< 0.25	–
O=C(O)c1ccccc1Cc1ccc2c(c1O)C(=O)c1c(O)cccc1C2	4.48	5.40	4.38	< 5.30	16.9	1.2	–

The next lines start with results.

logP [2]	pIC50 [4]	pIC50 (Liposome)	Compound	pIC50 (HaCaT)	kDPPH [1] [M⁻¹ s⁻¹]	DD (uM of MDA mM-1) [3]	DD (uM of MDA mM-1) [5]
3.88	5.70	5.40	O=C1c2c(O)cccc2Cc2cc(Cc3ccc(O)c(O)c3)cc(O)c21	6.30	> 100	0.41	–
6.44	4.96	4.17	O=C1c2c(O)cccc2Cc2ccc(CCCc3ccccc3)c(O)c21	< 5.30	11.1	0.56	–
5.98	< 4.52	3.82	O=C1c2c(O)cccc2Cc2ccc(Cc3ccc(Cl)cc3)c(O)c21	–	19.3	< 0.15	–
6.23	< 4.52	3.96	O=C1c2c(O)cccc2Cc2ccc(CCc3ccccc3)c(O)c21	–	16.1	< 0.15	–
5.34	< 4.52	< 3.70	COc1ccc(Cc2cc(O)c3c(c2)Cc2cccc(O)c2C3=O)c(OC)c1	6.40	10.3	0.32	–
5.17	< 4.52	–	COc1ccc(OC)c(Cc2cc(O)c3c(c2)Cc2cccc(O)c2C3=O)c1	6.70	14.8	0.51	–
4.1	–	4.21	O=C(O)c1ccc(Cc2ccc3c(c2O)C(=O)c2c(O)cccc2C3)cc1	–	9.9	< 0.25	–
4.47	4.74	4.37	O=C(c1ccccc1)c1ccc2c(c1O)C(=O)c1c(O)cccc1C2	5.80	> 100	2.68	–
3.67	5.15	4.80	O=C1c2c(O)cccc2Cc2cc(Cc3ccc(O)cc3O)cc(O)c21	6.30	39.3	–	3.26
5.04	< 4.52	–	COc1ccc(Cc2ccc3c(c2O)C(=O)c2c(O)cccc2C3)c(OC)c1	< 5.30	> 100	< 0.15	–
5.62	< 4.52	–	COc1ccccc1Cc1ccc2c(c1O)C(=O)c1c(O)cccc1C2	–	12	< 0.25	–
5.72	< 4.52	< 3.70	COc1ccc(OC)c(Cc2ccc3c(c2O)C(=O)c2c(O)cccc2C3)c1	–	> 100	< 0.15	–
5.29	< 4.52	4.19	O=C1c2c(O)cccc2Cc2cc(Cc3ccccc3)cc(O)c21	–	18.1	< 0.25	–
4.83	< 4.52	4.40	O=C(c1ccccc1)c1cc(O)c2c(c1)Cc1cccc(O)c1C2=O	–	> 100	1.97	–
